ChEMBL document CHEMBL1153716, “Constrained peptidomimetics reveal detailed geometric requirements of covalent prolyl oligopeptidase inhibitors” (J Med Chem, 2009)
Calls of active or inactive are those of the source. The rule behind the calls is not given here.

Legend:
Prolyl endopeptidase [1] = molecular target: T1, Prolyl endopeptidase (Homo sapiens, UniProt P48147); assay: Inhibition of prolyl oligopeptidase in human LNZ308 cell extracts assessed as blockade of Z-Gly-Pro-AMC substrate hydrolysis by fluorimetric assay
T1 sequence (P48147 whole entry): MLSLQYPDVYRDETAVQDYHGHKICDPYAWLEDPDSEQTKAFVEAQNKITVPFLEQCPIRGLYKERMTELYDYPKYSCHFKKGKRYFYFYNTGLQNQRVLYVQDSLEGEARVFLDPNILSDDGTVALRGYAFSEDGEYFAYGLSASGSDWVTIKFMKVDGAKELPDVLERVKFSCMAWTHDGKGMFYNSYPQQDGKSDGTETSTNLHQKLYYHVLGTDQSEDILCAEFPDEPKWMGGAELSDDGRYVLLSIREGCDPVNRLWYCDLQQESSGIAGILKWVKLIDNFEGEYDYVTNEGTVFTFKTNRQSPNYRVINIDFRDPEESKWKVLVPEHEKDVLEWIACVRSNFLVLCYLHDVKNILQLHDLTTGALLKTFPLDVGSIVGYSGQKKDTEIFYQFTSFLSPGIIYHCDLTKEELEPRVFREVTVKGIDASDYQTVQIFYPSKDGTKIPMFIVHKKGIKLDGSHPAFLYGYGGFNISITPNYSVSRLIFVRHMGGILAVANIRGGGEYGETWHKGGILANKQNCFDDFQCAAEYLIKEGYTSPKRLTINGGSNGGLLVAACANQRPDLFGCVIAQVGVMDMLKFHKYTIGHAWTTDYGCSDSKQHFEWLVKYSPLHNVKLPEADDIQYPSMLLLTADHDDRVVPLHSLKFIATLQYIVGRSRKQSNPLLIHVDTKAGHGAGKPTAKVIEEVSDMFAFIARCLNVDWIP

Prolyl endopeptidase [2] = molecular target: T1, Prolyl endopeptidase; assay: Inhibition of prolyl oligopeptidase in human LN229 cell extracts assessed as blockade of Z-Gly-Pro-AMC substrate hydrolysis by fluorimetric assay
[3] = molecular target: Dipeptidyl peptidase 4 (Homo sapiens) (UniProt P27487); assay: Inhibition of DPP4 in human fibroblast extracts assessed as blockade of Gly-Pro-AMC substrate hydrolysis at 100 uM by fluorimetric assay
Sequence of Dipeptidyl peptidase 4 (Homo sapiens) (P27487 whole entry, looked up): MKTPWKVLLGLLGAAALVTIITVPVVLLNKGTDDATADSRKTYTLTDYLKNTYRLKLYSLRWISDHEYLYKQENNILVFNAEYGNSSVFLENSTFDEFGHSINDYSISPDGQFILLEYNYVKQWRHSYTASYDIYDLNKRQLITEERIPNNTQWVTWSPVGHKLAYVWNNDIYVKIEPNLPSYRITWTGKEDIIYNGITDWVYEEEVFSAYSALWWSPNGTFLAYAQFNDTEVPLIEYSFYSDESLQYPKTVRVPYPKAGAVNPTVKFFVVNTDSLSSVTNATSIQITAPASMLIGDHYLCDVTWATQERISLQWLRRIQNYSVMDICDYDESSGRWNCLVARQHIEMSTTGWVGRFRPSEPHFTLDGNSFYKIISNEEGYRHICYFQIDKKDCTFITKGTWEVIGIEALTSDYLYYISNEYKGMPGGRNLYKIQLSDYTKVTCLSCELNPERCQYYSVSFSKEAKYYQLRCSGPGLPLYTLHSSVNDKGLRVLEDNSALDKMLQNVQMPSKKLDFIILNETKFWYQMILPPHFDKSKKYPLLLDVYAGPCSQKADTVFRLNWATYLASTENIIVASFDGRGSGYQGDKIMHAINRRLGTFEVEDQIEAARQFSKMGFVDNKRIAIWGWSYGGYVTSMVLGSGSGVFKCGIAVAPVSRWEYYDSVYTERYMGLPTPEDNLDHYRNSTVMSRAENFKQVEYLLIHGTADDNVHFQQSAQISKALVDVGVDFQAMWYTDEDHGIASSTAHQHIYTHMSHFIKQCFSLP
Summary of the method: (§1)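 Confluent human cells (glioblastoma LN18, LN229, LNZ308; brain endothelial HCEC; lung PO03 or skin PG98/5 fibroblasts) grown in DMEM with 4.5 g/L glucose and 10% FCS, then lysed in PBS (pH 7.2-7.4) containing 0.1% Triton X-100. Compound was diluted from methanol stock into water and preincubated 5-10 min at room temperature. Gly-Pro-AMC was then added. Duplicate wells.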

Prolyl endopeptidase [4] = molecular target: T1, Prolyl endopeptidase; assay: Inhibition of prolyl oligopeptidase in intact human HCEC cells assessed as blockade of Z-Gly-Pro-AMC substrate hydrolysis by fluorimetric assay; assay type: cell-based
[5] = molecular target: Dipeptidyl peptidase 4 (Homo sapiens) (UniProt P27487); assay: Inhibition of DPP4 in human astrocyte derived cell extracts assessed as blockade of Gly-Pro-AMC substrate hydrolysis at 100 uM by fluorimetric assay; summary of the method: as §1
[6] = molecular target: Dipeptidyl peptidase 4 (Homo sapiens) (UniProt P27487); assay: Inhibition of DPP4 in intact human brain derived endothelial cells assessed as blockade of Gly-Pro-AMC substrate hydrolysis at 100 uM by fluorimetric assay; assay type: cell-based; details: Endothelial cell
Summary of the method: (§2)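 Confluent intact human glioblastoma (LN18, LN229, LNZ308), brain endothelial HCEC, or lung PO03 and skin PG98/5 fibroblast monolayers kept in PBS (pH 7.2-7.4) without detergent. Compound was diluted from methanol stock into water and preincubated 5-10 min at room temperature. Gly-Pro-AMC was then added and hydrolysis read by fluorescence. Duplicate wells.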

Prolyl endopeptidase [7] = molecular target: T1, Prolyl endopeptidase; assay: Inhibition of prolyl oligopeptidase in human HCEC cell extracts assessed as blockade of Z-Gly-Pro-AMC substrate hydrolysis by fluorimetric assay; assay type: cell-free
Prolyl endopeptidase [8] = molecular target: T1, Prolyl endopeptidase; assay: Inhibition of prolyl oligopeptidase in intact human LNZ308 cells assessed as blockade of Z-Gly-Pro-AMC substrate hydrolysis by fluorimetric assay; assay type: cell-based
[9] = molecular target: Dipeptidyl peptidase 4 (Homo sapiens) (UniProt P27487); assay: Inhibition of DPP4 in intact human astrocyte derived cells assessed as blockade of Gly-Pro-AMC substrate hydrolysis at 100 uM by fluorimetric assay; summary of the method: as §2
[10] = molecular target: Dipeptidyl peptidase 4 (Homo sapiens) (UniProt P27487); assay: Inhibition of DPP4 in human brain derived endothelial cell extracts assessed as blockade of Gly-Pro-AMC substrate hydrolysis at 100 uM by fluorimetric assay; assay type: cell-free; summary of the method: as §1
Prolyl endopeptidase [11] = molecular target: T1, Prolyl endopeptidase; assay: Inhibition of prolyl oligopeptidase in intact human LN229 cells assessed as blockade of Z-Gly-Pro-AMC substrate hydrolysis by fluorimetric assay; assay type: cell-based
[12] = molecular target: Dipeptidyl peptidase 4 (Homo sapiens) (UniProt P27487); assay: Inhibition of DPP4 in intact human fibroblasts assessed as blockade of Gly-Pro-AMC substrate hydrolysis at 100 uM by fluorimetric assay; summary of the method: as §2
[13] = molecular target: T2, Prolyl endopeptidase (Homo sapiens) (UniProt P48147); assay: Inhibition of prolyl oligopeptidase in human astrocyte derived cell extracts assessed as blockade of Z-Gly-Pro-AMC substrate hydrolysis at 100 uM by fluorimetric assay
T2 sequence (whole entry): T1 sequence (P48147 whole entry)
Summary of the method: (§3)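 Confluent human glioblastoma (LN18, LN229, LNZ308), brain endothelial HCEC, or lung PO03 and skin PG98/5 fibroblasts extracted in PBS with 0.1% Triton X-100. Compound was diluted from methanol stock into water and preincubated 5-10 min at room temperature. Z-Gly-Pro-AMC was then added and read by fluorescence. Duplicate wells.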

[14] = molecular target: T2, Prolyl endopeptidase (Homo sapiens); assay: Inhibition of prolyl oligopeptidase in intact human brain derived endothelial cells assessed as blockade of Z-Gly-Pro-AMC substrate hydrolysis at 100 uM by fluorimetric assay; assay type: cell-based; details: Endothelial cell
Summary of the method: (§4)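 Intact confluent human glioblastoma (LN18, LN229, LNZ308), brain endothelial HCEC, or lung PO03 and skin PG98/5 fibroblast monolayers in PBS (pH 7.2-7.4), cells grown beforehand in DMEM with 10% FCS. Compound was diluted from methanol stock into water and preincubated 5-10 min at room temperature. Z-Gly-Pro-AMC was then added and read fluorimetrically. Duplicate wells.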

[15] = molecular target: T2, Prolyl endopeptidase (Homo sapiens); assay: Inhibition of prolyl oligopeptidase in intact human astrocyte derived cells assessed as blockade of Z-Gly-Pro-AMC substrate hydrolysis at 100 uM by fluorimetric assay; summary of the method: as §4
[16] = molecular target: T2, Prolyl endopeptidase (Homo sapiens); assay: Inhibition of prolyl oligopeptidase in intact human fibroblasts assessed as blockade of Z-Gly-Pro-AMC substrate hydrolysis at 100 uM by fluorimetric assay; summary of the method: as §4
[17] = molecular target: T2, Prolyl endopeptidase (Homo sapiens); assay: Inhibition of prolyl oligopeptidase in human fibroblast extracts assessed as blockade of Z-Gly-Pro-AMC substrate hydrolysis at 100 uM by fluorimetric assay; summary of the method: as §3
[18] = molecular target: T2, Prolyl endopeptidase (Homo sapiens); assay: Inhibition of prolyl oligopeptidase in human brain derived endothelial cell extracts assessed as blockade of Z-Gly-Pro-AMC substrate hydrolysis at 100 uM by fluorimetric assay; assay type: cell-free; summary of the method: as §3

Compound | IC50 (Prolyl endopeptidase [1]) [nM] | IC50 (Prolyl endopeptidase [2]) [nM] | inhibition [3] | IC50 (Prolyl endopeptidase [4]) [nM] | inhibition [5] | inhibition [6] | IC50 (Prolyl endopeptidase [7]) [nM] | IC50 (Prolyl endopeptidase [8]) [nM] | inhibition [9] | inhibition [10] | IC50 (Prolyl endopeptidase [11]) [nM] | inhibition [12] | inhibition [13] | inhibition [14] | inhibition [15] | inhibition [16] | inhibition [17] | inhibition [18]
N#C[C@@H]1CO[C@H]2C[C@H](NC(=O)OCc3ccccc3)C(=O)N12 |  |  | inactive |  | inactive | inactive |  |  | inactive | inactive |  | inactive | inactive | inactive | inactive | 10% | 10% | inactive
C[C@H]1O[C@H]2C[C@@H](NC(=O)OCc3ccccc3)C(=O)N2[C@@H]1C#N |  |  | inactive |  | inactive | inactive |  |  | inactive | inactive |  | inactive | 10% | 10% | inactive | inactive | inactive | 10%
N#C[C@@H]1CCCN1C(=O)OCc1ccccc1 |  |  | inactive |  | inactive | inactive |  |  | inactive | inactive |  | inactive | inactive | inactive | inactive | 10% | inactive | 10%

Continued, values first:

IC50 (Prolyl endopeptidase [1]) [nM] | IC50 (Prolyl endopeptidase [2]) [nM] | inhibition [3] | IC50 (Prolyl endopeptidase [4]) [nM] | inhibition [5] | inhibition [6] | IC50 (Prolyl endopeptidase [7]) [nM] | IC50 (Prolyl endopeptidase [8]) [nM] | inhibition [9] | inhibition [10] | IC50 (Prolyl endopeptidase [11]) [nM] | inhibition [12] | inhibition [13] | inhibition [14] | inhibition [15] | inhibition [16] | inhibition [17] | inhibition [18] | Compound
200 | 500 | inactive | 1300 | inactive | inactive | 700 | 2500 | inactive | inactive | 2000 | inactive |  |  |  |  |  |  | N#C[C@@H]1CS[C@H]2C[C@@H](NC(=O)OCc3ccccc3)C(=O)N12
 |  | inactive |  | inactive | inactive |  |  | inactive | inactive |  | inactive | inactive | inactive | inactive | 10% | 10% | inactive | COC(=O)[C@@H]1CS[C@H]2C[C@@H](NC(=O)OCc3ccccc3)C(=O)N21
 |  | inactive |  | inactive | inactive |  |  | inactive | inactive |  | inactive | > 50% | 10% | > 50% | > 50% | > 50% | > 50% | N#C[C@@H]1CS[C@H]2CC[C@H](NC(=O)OCc3ccccc3)C(=O)N12
 |  | inactive |  | inactive | inactive |  |  | inactive | inactive |  | inactive | > 50% | > 50% | > 50% | > 50% | > 50% | > 50% | N#C[C@@H]1CS[C@H]2CC[C@@H](NC(=O)OCc3ccccc3)C(=O)N12
